Measured values taken from publication PMC8978659 (RSC Advances, 2021).

System: RAW264.7 cells
Experiment: Cytotoxicity test, CCK-8
Type: cell-based
Settings: 10 μM, 48 h, CCK-8, OD 450 nm, duplicate independent experiments
How it was run: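 RAW264.7 cells seeded at 1 × 10^5 per mL and exposed for 48 h to test compound at 0, 1.25, 2.5, 5 and 10 μM. CCK-8 reagent added, then 4 h at 37 °C protected from light. Absorbance read at 450 nm. Survival rate = OD of treated / OD of blank control; cytotoxic effect = 1 − survival rate.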

Structure (SMILES): NCC1CC(=S)N2CC3CCCN4CCCC(C34)C2C1 (stereo not shown) [M19, 13-Aminomethyl-15-thiomatrine]
- cell viability inhibition: about 20%
